Measured values gathered from unrelated publications.
Compare with care: the assays were run in different laboratories.
Target: Dual specificity mitogen-activated protein kinase kinase 1 (MAP2K1, Homo sapiens, UniProt Q02750)

SMILES | effect on | mode | technique | tested at | quantity | result
COc1ncccc1-c1cnn2ccc(N3CCN(C(=O)OC(C)C)CC3)nc12 | binding | – | competition with immobilised ligand | 1 µM | remaining binding | 100%
N#CC1(c2ccccn2)CCN(Cc2cc(C(=O)O)c(=O)n3ccccc23)CC1 | cell-free assay | – | competition with immobilised ligand | 1 µM | remaining binding | 95%
Cn1cc(-c2cccc(N3CCc4c(sc5c4CC(C)(C)C5)C3=O)c2CO)cc(Nc2ccncn2)c1=O | enzyme activity | inhibitor | – | 1 µM | inhibition | 0%
O=c1[nH]c2ccccc2n1C1CCN(Cc2ccc(-c3[nH]c4cc5ncnc5cc4nc3-c3ccccc3)cc2)CC1 | cell-free assay | – | – | 0.5 µM | remaining signal | 96.8%
C#Cc1n[nH]c2c(-c3cn([C@@H](C)c4ccccc4)c(=O)[nH]c3=O)cc(F)cc12 | enzyme activity | inhibitor | – | 0.1 µM | inhibition | 6.6%
Cn1cncc1[C@](O)(COc1ccc(C#N)cc1-c1ccc(OC(F)(F)F)cc1)c1ccc(C#N)cc1 | cell-free assay | – | competition with immobilised ligand | 1 µM | remaining binding | 100%
C#Cc1n[nH]c2c(-c3cn([C@@H](C)c4ccccn4)c(=O)[nH]c3=O)cc(F)cc12 | enzyme activity | inhibitor | – | 0.1 µM | inhibition | 12%
Cc1nn(C)cc1-c1nc2c(N3CCN(Cc4ccc(Cl)cc4)CC3)c(Cl)cnc2[nH]1 | binding | – | competition with immobilised ligand | 1 µM | remaining binding | 100%
Nc1ncc(-c2nc(N3CCOCC3)nc(N3CCOCC3)n2)c(C(F)F)n1 | binding | – | competition with immobilised ligand | 10 µM | remaining binding | 83%
Cn1cc(-c2cc(F)cc(N3CCn4c(cc5c4CCCC5)C3=O)c2CO)cc(Nc2ccc(N3CCN(C4COC4)CC3)cn2)c1=O | enzyme activity | inhibitor | – | 0.1 µM | inhibition | 6%
CC(C)(C)c1cc(C=C(C#N)C#N)cc(Br)c1O | enzyme activity | inhibitor | – | 0.5 µM | remaining activity | 90.8%
